In ChEMBL document CHEMBL1145088, “Ascochlorin derivatives as ligands for nuclear hormone receptors” (J Med Chem, 2003):
pIC50: −log10 of the molar value.

Key:
[1] = molecular target: T1, Estrogen receptor (Homo sapiens, UniProt P03372); test: Minimum effective concentration required to activate Estrogen receptor 1 (ER alpha); Not detected
T1 sequence (P03372 whole entry): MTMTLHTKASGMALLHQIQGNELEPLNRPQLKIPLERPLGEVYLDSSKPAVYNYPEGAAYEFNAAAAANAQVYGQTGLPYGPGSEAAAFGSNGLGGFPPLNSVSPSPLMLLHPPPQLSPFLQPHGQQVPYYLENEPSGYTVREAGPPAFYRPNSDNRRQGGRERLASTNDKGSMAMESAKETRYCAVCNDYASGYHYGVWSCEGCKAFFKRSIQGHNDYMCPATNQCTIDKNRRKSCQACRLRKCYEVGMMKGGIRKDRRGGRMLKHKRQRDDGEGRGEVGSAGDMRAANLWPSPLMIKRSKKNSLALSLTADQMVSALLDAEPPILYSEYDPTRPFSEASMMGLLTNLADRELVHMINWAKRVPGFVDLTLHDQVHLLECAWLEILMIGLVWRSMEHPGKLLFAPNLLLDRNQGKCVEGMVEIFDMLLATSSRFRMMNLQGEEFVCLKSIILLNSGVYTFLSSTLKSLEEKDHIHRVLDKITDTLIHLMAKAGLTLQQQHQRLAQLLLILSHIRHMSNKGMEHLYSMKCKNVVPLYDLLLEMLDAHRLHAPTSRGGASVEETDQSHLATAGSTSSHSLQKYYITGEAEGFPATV

[2] = molecular target: Estrogen receptor beta (Homo sapiens, UniProt Q92731); test: Minimum effective concentration required to activate Estrogen receptor 2 (ER beta); Not detected
[3] = molecular target: T2, Nuclear receptor subfamily 1 group I member 2 (Homo sapiens, UniProt O75469); test: Minimum effective concentration required to activate pregnane X receptor (PXR)
T2 sequence (O75469 whole entry): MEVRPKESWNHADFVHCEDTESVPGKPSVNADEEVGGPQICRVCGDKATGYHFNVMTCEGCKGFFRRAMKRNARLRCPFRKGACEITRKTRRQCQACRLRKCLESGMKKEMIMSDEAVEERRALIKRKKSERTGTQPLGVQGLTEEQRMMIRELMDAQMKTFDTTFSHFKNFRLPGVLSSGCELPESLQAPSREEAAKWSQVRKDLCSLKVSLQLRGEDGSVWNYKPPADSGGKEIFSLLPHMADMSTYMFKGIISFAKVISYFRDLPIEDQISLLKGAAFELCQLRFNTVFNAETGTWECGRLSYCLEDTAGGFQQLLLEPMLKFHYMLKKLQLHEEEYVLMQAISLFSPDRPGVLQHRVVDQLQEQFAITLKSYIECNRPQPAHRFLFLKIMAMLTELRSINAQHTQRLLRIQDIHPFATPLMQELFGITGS

[4] = system: U2OS (Homo sapiens); test: Concentration required for inhibition of U2OS cell growth
[5] = molecular target: T3, Peroxisome proliferator-activated receptor gamma (Homo sapiens) (UniProt P37231); test: Minimum effective concentration required to inhibit Peroxisome proliferator activated receptor gamma (PPAR gamma)
T3 sequence (whole entry): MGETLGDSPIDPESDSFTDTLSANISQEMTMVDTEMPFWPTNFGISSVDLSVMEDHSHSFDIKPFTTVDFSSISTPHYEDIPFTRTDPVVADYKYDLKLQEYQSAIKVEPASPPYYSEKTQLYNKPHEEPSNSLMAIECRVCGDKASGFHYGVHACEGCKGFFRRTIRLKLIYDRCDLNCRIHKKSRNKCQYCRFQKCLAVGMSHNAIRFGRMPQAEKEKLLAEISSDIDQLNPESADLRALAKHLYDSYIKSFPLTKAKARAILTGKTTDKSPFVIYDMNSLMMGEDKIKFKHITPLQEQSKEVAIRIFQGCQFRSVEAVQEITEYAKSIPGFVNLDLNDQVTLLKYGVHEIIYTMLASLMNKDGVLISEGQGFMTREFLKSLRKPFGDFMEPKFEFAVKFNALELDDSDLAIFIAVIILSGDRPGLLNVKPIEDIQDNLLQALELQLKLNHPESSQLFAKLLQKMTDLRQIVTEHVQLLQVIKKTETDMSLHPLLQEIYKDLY

[6] = molecular target: T2, Nuclear receptor subfamily 1 group I member 2; test: Minimum effective concentration required to inhibit pregnane X receptor (PXR)
Procedure, shortened: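 U2OS cells (1 × 10^6 per 10 cm dish) were calcium-phosphate transfected with the receptor expression vector (2 µg; Gal4 fusions for PXR and PPARα), the matching reporter (4 µg) and pCMV-β-galactosidase (4 µg). They were cultured 12 h, PBS-washed, given fresh medium 4 h, trypsinized and exposed to drugs 20 h. Luciferase/CAT activity normalized to β-galactosidase as stimulation index; triplicate cultures.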

[7] = molecular target: T3, Peroxisome proliferator-activated receptor gamma (Homo sapiens); test: Minimum effective concentration required to activate Peroxisome proliferator activated receptor gamma (PPAR gamma)

Chain of Estrogen receptor beta (Q92731 whole entry): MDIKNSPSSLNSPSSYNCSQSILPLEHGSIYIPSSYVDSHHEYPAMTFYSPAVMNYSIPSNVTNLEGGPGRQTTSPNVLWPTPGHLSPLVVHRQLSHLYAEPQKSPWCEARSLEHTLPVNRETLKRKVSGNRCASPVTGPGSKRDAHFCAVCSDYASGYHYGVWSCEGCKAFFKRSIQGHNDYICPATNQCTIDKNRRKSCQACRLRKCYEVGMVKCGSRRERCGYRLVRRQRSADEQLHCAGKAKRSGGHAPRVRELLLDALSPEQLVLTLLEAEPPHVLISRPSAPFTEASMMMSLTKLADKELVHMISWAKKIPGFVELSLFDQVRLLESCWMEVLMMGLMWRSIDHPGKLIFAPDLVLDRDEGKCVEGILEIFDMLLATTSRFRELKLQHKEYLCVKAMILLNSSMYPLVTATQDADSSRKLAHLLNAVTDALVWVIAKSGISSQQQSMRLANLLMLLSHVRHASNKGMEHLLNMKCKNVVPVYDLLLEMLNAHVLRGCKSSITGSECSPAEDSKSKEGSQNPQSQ

Row | SMILES | MEC [1] | MEC [2] | MEC [3] | pIC50 [4] | MEC [5] | MEC [6] | MEC [7]
1 | C/C(=C\Cc1c(O)c(Cl)c(C)c(C=O)c1O)CC/C=C(\C)[C@@H]1CC(=O)C(C)(C)O1 [ASCOFURANONE] | Not Active | Not Active | 3 µM | 5.49 | – | – | –
2 | C/C(=C\Cc1c(O)c(C=O)c(C)c(Cl)c1OCC(=O)O)CC/C=C(\C)[C@@H]1CC(=O)C(C)(C)O1 | Not Active | Not Active | 30 µM | 4.49 | – | – | –
3 | CC(=O)Oc1c(Cl)c(C)c(C=O)c(O)c1C/C=C(\C)CC/C=C(\C)[C@@H]1CC(=O)C(C)(C)O1 | Not Active | Not Active | 1 µM | 5.00 | – | – | –
4 | C/C(=C\Cc1c(O)c(C=O)c(C)c(Cl)c1OC(=O)CCCC(=O)O)CC/C=C(\C)[C@@H]1CC(=O)C(C)(C)O1 | Not Active | Not Active | 10 µM | 5.49 | – | – | –
5 | COc1c(C=O)c(C)c(Cl)c(OC(C)=O)c1C/C=C(\C)CC/C=C(\C)[C@@H]1CC(=O)C(C)(C)O1 | Not Active | Not Active | 1 µM | 5.00 | – | – | –
6 | Cc1c(Cl)c2c(c(O)c1C=O)CC(CC(C)(O)/C=C/[C@@]1(C)[C@H](C)CCC3(OCCO3)[C@@H]1C)O2 (some centres not stated) | Not Active | Not Active | 3 µM | 4.74 | – | – | –
7 | COc1c(C=O)c(C)c(Cl)c(OC(=O)c2cccnc2)c1C/C=C(C)/C=C/[C@@]1(C)[C@H](C)CCC(=O)[C@@H]1C | Not Active | Not Active | 10 µM | 4.43 | – | – | 100 µM
8 | COc1c(C=O)c(C)c(Cl)c(OC(=O)c2ccccn2)c1C/C=C(C)/C=C/[C@@]1(C)[C@H](C)CCC(=O)[C@@H]1C | – | – | – | – | 30 µM | 1 µM | –
9 | Cc1c(C=O)cc2c(c1Cl)OC(C)(/C=C/[C@]1(C)C(C)C(=O)CC[C@H]1C)CC2 (some centres not stated) | Not Active | Not Active | 1 µM | 4.74 | – | – | –
10 | COc1c(C=O)c(C)c(Cl)c(OC(=O)c2ccncc2)c1C/C=C(C)/C=C/[C@@]1(C)[C@H](C)CCC(=O)[C@@H]1C | – | – | – | – | 0.3 µM | 3 µM | –
11 | COc1c(Cl)c(C)c(C=O)c(O)c1C/C=C(\C)CC/C=C(\C)[C@@H]1CC(=O)C(C)(C)O1 | Not Active | Not Active | 1 µM | 5.25 | – | – | –
12 | CC(/C=C/[C@@]1(C)[C@H](C)CCC(=O)[C@@H]1C)=C\Cc1c(O)c(C=O)c(C)c(Cl)c1OC(=O)CCCC(=O)O | Not Active | Not Active | 1 µM | 6.22 | – | – | 10 µM
13 | COc1c(C=O)c(C)c(Cl)c(O)c1C/C=C(C)/C=C/[C@@]1(C)[C@H](C)CCC(=O)[C@@H]1C | Not Active | Not Active | 1 µM | 5.25 | – | – | 10 µM
14 | C/C(=C\Cc1c(O)c(C=O)c(C)c(Cl)c1OC(=O)c1ccncc1)CC/C=C(\C)[C@@H]1CC(=O)C(C)(C)O1 | Not Active | Not Active | 10 µM | 5.00 | – | – | –

Continued, values first:

Row | MEC [1] | MEC [2] | MEC [3] | pIC50 [4] | MEC [5] | MEC [6] | MEC [7] | SMILES
15 | Not Active | Not Active | 1 µM | 5.00 | – | – | – | COc1c(Cl)c(C)c(C=O)c(OC)c1CC1OC1(C)/C=C/[C@@]1(C)[C@H](C)CCC(=O)[C@@H]1C (some centres not stated)
16 | – | – | – | – | 3 µM | 1 µM | – | CC(/C=C/[C@@]1(C)[C@H](C)CCC(=O)[C@@H]1C)=C\Cc1c(O)c(C=O)c(C)c(Cl)c1OC(=O)c1ccccn1
17 | Not Active | Not Active | 3 µM | 4.25 | – | – | 3 µM | COc1c(C=O)c(C)c(Cl)c(OCC(=O)O)c1C/C=C(C)/C=C/[C@@]1(C)[C@H](C)CCC(=O)[C@@H]1C
18 | Not Active | Not Active | 3 µM | 5.33 | – | – | 10 µM | CC(/C=C/[C@@]1(C)[C@H](C)CCC(=O)[C@@H]1C)=C\Cc1c(O)c(C=O)c(C)c(Cl)c1OC(=O)c1cccnc1
19 | Not Active | Not Active | 1 µM | 5.74 | – | – | – | COc1c(Cl)c(C)c(C=O)c(O)c1C/C=C(C)/C=C/[C@@]1(C)[C@H](C)CCC(=O)[C@@H]1C
20 | Not Active | Not Active | 3 µM | 4.25 | – | – | – | Cc1c(Cl)c(O)c2c(c1C=O)OC(C)(/C=C/[C@]1(C)C(C)C(=O)CC[C@H]1C)CC2 (some centres not stated)
21 | Not Active | Not Active | 1 µM | 5.49 | – | – | 3 µM | CCOC(=O)COc1c(Cl)c(C)c(C=O)c(OC)c1C/C=C(C)/C=C/[C@@]1(C)[C@H](C)CCC(=O)[C@@H]1C
22 | Not Active | Not Active | 30 µM | 4.25 | – | – | 30 µM | CC(/C=C/[C@@]1(C)[C@H](C)CCC(=O)[C@@H]1C)=C\Cc1c(O)c(C=O)c(C)c(Cl)c1OCC(=O)O
23 | Not Active | Not Active | 1 µM | 5.00 | – | – | 10 µM | CC(/C=C/[C@@]1(C)[C@H](C)CCC(=O)[C@@H]1C)=C\Cc1c(O)c(C=O)c(C)c(Cl)c1OC(=O)c1ccncc1
24 | Not Active | Not Active | 1 µM | 4.74 | – | – | 30 µM | COc1c(C=O)c(C)c(Cl)c(O)c1C/C=C(\C)CC/C=C(\C)[C@@H]1CC(=O)C(C)(C)O1
25 | Not Active | Not Active | 10 µM | 5.00 | – | – | – | C/C(=C\Cc1c(O)c(C=O)c(C)c(Cl)c1OC(=O)c1cccnc1)CC/C=C(\C)[C@@H]1CC(=O)C(C)(C)O1
26 | Not Active | Not Active | 1 µM | 4.25 | – | – | – | COc1c(Cl)c(C)c(C(=O)O)c(OC)c1C/C=C(C)/C=C/[C@@]1(C)[C@H](C)CCC(=O)[C@@H]1C
